Results on 15 molecules are retold here after PubChem BioAssay.

Active and inactive are the calls of the source.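 How the source made its calls, unless noted: active means viability at or under a set limit in both replicates, limit being median viability minus 3 SD (cut at about 48% in these data, passing the limit was not always enough); inconclusive means at or under the limit in just one replicate; inactive means at or above the limit in both replicates.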

Test [1] in a line: Her2 expression decrease, cell viability multiplex – SKBR3 breast tumor cells, AlphaScreen, ATP viability, primary screen (AID 461;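 active means Her2 level under about 52% in both replicate screens, with viability over 70% of control, limit read from the data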;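 on Her2 level: lower value means less Her2 protein in the cells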;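 on viability: percent of carrier control wells set as 100% viability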). The settings on record: SKBR3 Her2 protein level, 18-24 h, measured here: SKBR3 viability, ATP luminescence, at 10 µM. Background: Bead proximity is the source of the signal in Alpha formats.
Test [2] concerns the target Receptor tyrosine-protein kinase erbB-2 (Homo sapiens) (UniProt P04626). The description is as above. The settings on record: 18-24 h, at 10 µM, stronger effect = lower value.
Test [3] is described as follows: reduced viability of SK-BR-3 breast cancer cells – cell-based, 24 h, human, pilot screen (AID 572;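 active means viability at or below 10% of carrier control in both of two separate runs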;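 further: compound exposure lasted between 18 and 24 h rather than exactly 24 h; 100% = carrier-treated control wells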). The settings on record: SK-BR-3 viability, CellTiter-Glo luminescence, at 10 µM, stronger effect = lower value. (In ATP-based viability assays light output follows the ATP content of the culture.)
The nature of test [4]: HUVEC growth inhibition – cell-based, human, primary screen (AID 575;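 active means viability at or below 30% in both replicate assays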;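 further: 100% = median of untreated cell wells with 0.1% DMSO on each plate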). The settings on record: HUVEC proliferation, CellTiter-Glo luminescence, 72 h; at 10 µM; stronger effect = lower value. The gist of the method: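 Material: primary human umbilical vein endothelial cells / Schedule: 72 h exposure, 37 °C, 5% CO2, 30 min RT equilibration / Signal: ATP-based CellTiter-Glo luminescent read / Read-out basis: percent of median DMSO-control luminescence / Control set: 32 DMSO-only cell-control wells (high), 32 MePR drug-control wells (low) per plate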

The nature of test [5]: H69AR cell proliferation blockers – human, duplicate replicates, primary screen (AID 580).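 Further: 100% = mean luminescence of untreated wells and 0% = no signal.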 The settings on record: H69AR lung tumor cells viability, ATP luminescence, 72 h; at 10 µM; stronger effect = lower value.
Test [6] can be described thus: MRP1 drug-resistance reversers in H69AR cells – cell-based, doxorubicin co-treatment, pilot screen (AID 601;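 active means viability loss from added drug above about 55%, and viability with drug at most 40%, in both replicates, limit read from the data, passing the limit was not always enough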). The settings on record: CellTiter-Glo, 72 h, at 10 µM; for differential viability (reversal): stronger effect = higher value.
A short description of test [7]: yeast transport mutant growth inhibition pilot in 384-well plates, post-Golgi transport modulator project (AID 636; in the data active means inhibition above about 31%). The settings on record: absorbance 615 nm, about 18 h, stronger effect = higher value.
Test [8] is described as follows: growth suppression of yeast trafficking mutant, preliminary HTS, modulators of trafficking downstream of Golgi apparatus project, 1536-format plate, OD 615 nm (AID 637; in the data active means inhibition above about 30%). The settings on record: yeast transport mutant growth, absorbance 615 nm, 18 h; stronger effect = higher value.
[9] abbreviates: H69AR cells + 2 uM doxorubicin, measured here: viability with 2 uM doxorubicin, stronger effect = lower value.
Where [10] appears, read: H69AR cells, compound alone cytotoxicity.

Chain of Receptor tyrosine-protein kinase erbB-2 (Homo sapiens) (P04626 whole entry, looked up): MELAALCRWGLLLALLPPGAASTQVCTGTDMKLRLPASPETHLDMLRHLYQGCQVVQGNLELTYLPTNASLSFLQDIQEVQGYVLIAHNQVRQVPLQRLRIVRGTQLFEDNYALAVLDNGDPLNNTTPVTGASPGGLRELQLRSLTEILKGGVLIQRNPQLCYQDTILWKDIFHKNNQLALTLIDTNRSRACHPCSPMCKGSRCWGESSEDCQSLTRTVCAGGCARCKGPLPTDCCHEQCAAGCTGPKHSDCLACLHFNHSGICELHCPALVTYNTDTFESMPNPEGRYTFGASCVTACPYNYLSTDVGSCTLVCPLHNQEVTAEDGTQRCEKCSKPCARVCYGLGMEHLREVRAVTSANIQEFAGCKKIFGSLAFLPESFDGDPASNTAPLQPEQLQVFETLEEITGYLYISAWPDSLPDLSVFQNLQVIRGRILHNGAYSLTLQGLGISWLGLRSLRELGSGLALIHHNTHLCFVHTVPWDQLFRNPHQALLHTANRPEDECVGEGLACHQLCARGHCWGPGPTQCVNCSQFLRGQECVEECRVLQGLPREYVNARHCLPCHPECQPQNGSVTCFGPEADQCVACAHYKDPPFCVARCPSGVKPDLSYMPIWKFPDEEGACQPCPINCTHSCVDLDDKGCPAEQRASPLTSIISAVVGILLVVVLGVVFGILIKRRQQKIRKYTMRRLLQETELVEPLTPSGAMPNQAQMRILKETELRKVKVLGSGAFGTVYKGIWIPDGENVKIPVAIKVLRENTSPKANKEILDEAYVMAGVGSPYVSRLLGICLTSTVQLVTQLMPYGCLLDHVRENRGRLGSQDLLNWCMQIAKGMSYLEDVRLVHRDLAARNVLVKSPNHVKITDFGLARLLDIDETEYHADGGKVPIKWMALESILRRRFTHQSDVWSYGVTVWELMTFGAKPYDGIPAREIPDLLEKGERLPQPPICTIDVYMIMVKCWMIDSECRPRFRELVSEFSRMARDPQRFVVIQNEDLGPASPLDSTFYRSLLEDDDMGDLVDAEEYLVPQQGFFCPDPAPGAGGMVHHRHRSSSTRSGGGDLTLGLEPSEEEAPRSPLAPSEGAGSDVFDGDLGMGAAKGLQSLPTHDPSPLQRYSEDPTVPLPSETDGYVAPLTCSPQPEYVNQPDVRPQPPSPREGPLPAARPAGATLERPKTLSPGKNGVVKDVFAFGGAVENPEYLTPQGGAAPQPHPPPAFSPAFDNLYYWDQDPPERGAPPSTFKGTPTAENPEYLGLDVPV

In general, viability refers to a read-out of living cells in per cent, often relative to untreated cells. For orientation: inhibition means the change of the read-out against control, counted positive when it falls. In the case of `O=C(c1cccnc1NCc1ccccc1)N1CCOCC1`, the viability in test [1] was 77.5%; in test [3], 77.5% (inactive); in test [4], 86.4% (inactive); in test [5], 93.8% (inactive); in test [6] (setting [9]), 93%; in test [6] (setting [10]), 93.8%. Also, the Her2 level in test [2] is 126% (inactive). Further, the differential viability (reversal) in test [6] (H69AR cells + 2 uM doxorubicin) was 0.76% (inactive). For the same molecule, the inhibition in test [7] is 1.08% (inactive); in test [8], 23.2% (inactive).

In the case of `Cc1cccn2c(=O)c3cc(C(=O)N4CCCc5ccccc54)n(C)c3nc12`, the viability in test [1] is 86.5%; in test [3], 86.5% (inactive); in test [4], 97.2% (inactive); in test [5], 90.2% (inactive); in test [6] (setting [9]), 89.2%; in test [6] (setting [10]) it was 90.2%. For the same molecule, the Her2 level in test [2] was 80% (inactive). For the same molecule, in test [6] (H69AR cells + 2 uM doxorubicin), the differential viability (reversal) was 1.01% (inactive). Also, the inhibition in test [7] was -1.89% (inactive); in test [8], -5.08% (inactive).

Take `O=c1cc(NCc2ccccc2)nc2n1CCCS2`: the viability in test [1] is 103%; in test [3] it was 103% (inactive); in test [4], 104% (inactive); in test [5] it was 92.1% (inactive); in test [6] (setting [9]), 91.8%; in test [6] (setting [10]), 92.1%. The Her2 level in test [2] was 98% (inactive). Moreover, the differential viability (reversal) in test [6] (H69AR cells + 2 uM doxorubicin) is 0.29% (inactive). Besides, the inhibition was -3.68% (inactive) in test [7] and -5.71% (inactive) in test [8].

On to `CCOc1cc(-c2nc3ccccn3c2NCC2CCCO2)ccc1O` (stereo not given), for which the viability was 69.5% in test [1]; 69.5% (inactive) in test [3]; 88.7% (inactive) in test [4]; 40.7% (active) in test [5]; 35.6% in test [6] (setting [9]); 40.7% in test [6] (setting [10]). In test [2], the Her2 level is 111% (inactive). In test [6] (H69AR cells + 2 uM doxorubicin), the differential viability (reversal) was 5.11% (inactive). Also, the results for the inhibition in test [7] and in test [8] were 4.27% (inactive) and 24% (inactive), respectively.

In the case of `Cc1cc(C(=O)OCCO)c(C#N)c(N)n1`, the viability in test [1] was 92%; in test [3] it was 92% (inactive); in test [4] it was 95.9% (inactive); in test [5], 92.1% (inactive); in test [6] (setting [9]), 97.6%; in test [6] (setting [10]) it was 92.1%. For the same molecule, the Her2 level in test [2] was 90.5% (inactive). The differential viability (reversal) in test [6] (H69AR cells + 2 uM doxorubicin) is -5.51% (inactive). For the same molecule, the inhibition in test [7] is -3.87% (inactive); in test [8], 1.94% (inactive).

As for `COc1ccc(S(=O)(=O)NCC(=O)N(CC(=O)NCC2CCCO2)c2ccccc2C)cc1` (stereo not given), the viability in test [1] is 123%; in test [3], 123% (inactive); in test [4] it was 107% (inactive); in test [5], 83.4% (inactive); in test [6] (setting [9]), 76.4%; in test [6] (setting [10]), 83.4%. In test [2], the Her2 level was 82% (inactive). Also, the differential viability (reversal) in test [6] (H69AR cells + 2 uM doxorubicin) was 7.01% (inactive). Moreover, the inhibition in test [7] was -3.73% (inactive); in test [8] it was -0.32% (inactive).

Regarding `N#Cc1c(/N=C/c2cccs2)sc2c1CCCCC2`, the viability was 98.5% in test [1]; 98.5% (inactive) in test [3]; 66.5% (inactive) in test [4]; 90.3% (inactive) in test [5]; 73.9% in test [6] (setting [9]); 90.3% in test [6] (setting [10]). The Her2 level in test [2] was 88.5% (inactive). In addition, the differential viability (reversal) in test [6] (H69AR cells + 2 uM doxorubicin) was 16.3% (inactive). Moreover, the results for the inhibition in test [7] and in test [8] were -5.33% (inactive) and 5.74% (inactive), respectively.

As for `COc1ccc(OC)c(C(=O)COC(=O)c2cc(C)oc2C)c1`, the viability in test [1] is 112%; in test [3], 112% (inactive); in test [4], 62.9% (inactive); in test [5], 92.7% (inactive); in test [6] (setting [9]), 87.9%; in test [6] (setting [10]) it was 92.7%. Moreover, in test [2], the Her2 level was 71% (inactive). For the same molecule, the differential viability (reversal) in test [6] (H69AR cells + 2 uM doxorubicin) was 4.87% (inactive). Also, the inhibition in test [7] was -7.33% (inactive); in test [8], -4.92% (inactive).

In the case of `CCCOC(=O)C1[C@H]2C(=O)N(CCCOC)C[C@]23C=C[C@H]1O3` (stereo not given in full), the viability in test [1] was 92.5%; in test [3], 92.5% (inactive); in test [4], 98.5% (inactive); in test [5] it was 98.3% (inactive); in test [6] (setting [9]), 100%; in test [6] (setting [10]), 98.3%. For the same molecule, in test [2], the Her2 level is 85% (inactive). Further, the differential viability (reversal) in test [6] (H69AR cells + 2 uM doxorubicin) is -1.98% (inactive). Besides, the figures for the inhibition in test [7] and in test [8] were -5.06% (inactive) and -3.17% (inactive), respectively.

In the case of `Cc1nc(/N=C(\N)Nc2ccccc2)nc2ccccc12`, the viability was 91.5% in test [1]; 91.5% (inactive) in test [3]; 74.5% (inactive) in test [4]; 78.7% (inactive) in test [5]; 99.7% in test [6] (setting [9]); 78.7% in test [6] (setting [10]). Further, the Her2 level in test [2] was 67.5% (inactive). Moreover, the differential viability (reversal) in test [6] (H69AR cells + 2 uM doxorubicin) was -21% (inactive). Moreover, the inhibition is -0.26% (inactive) in test [7] and 10.5% (inactive) in test [8].

Regarding `C=CCN1C(=O)/C(=C2\SC(N3CCOCC3)=NC2=O)c2cc(Br)ccc21`, the viability in test [1] is 82.5%; in test [3] it was 82.5% (inactive); in test [4] it was 86.1% (inactive); in test [5], 83.1% (inactive); in test [6] (setting [9]) it was 87.5%; in test [6] (setting [10]) it was 83.1%. Moreover, the Her2 level in test [2] is 84.5% (inactive). Besides, the differential viability (reversal) in test [6] (H69AR cells + 2 uM doxorubicin) was -4.46% (inactive). Further, the inhibition in test [7] was -1.32% (inactive); in test [8], -2.55% (inactive).

Regarding `Cc1nnc2n(Cc3ccccc3)c(=O)c3c4c(sc3n12)COC(C(C)C)C4` (stereo not given), the viability in test [1] is 124%; in test [3] it was 124% (inactive); in test [4] it was 82.5% (inactive); in test [5] it was 76.2% (inactive); in test [6] (setting [9]) it was 59.2%; in test [6] (setting [10]) it was 76.2%. Also, the Her2 level in test [2] was 69% (inactive). Further, the differential viability (reversal) in test [6] (H69AR cells + 2 uM doxorubicin) was 17% (inactive). Further, the inhibition in test [7] is -7.6% (inactive); in test [8] it was 11.9% (inactive).

In the case of `Cc1ccc(NC(=O)N2CCC(c3nc4c(nnn4Cc4cccc(Cl)c4)c(=O)[nH]3)CC2)cc1`, the viability is 81.5% in test [1]; 81.5% (inactive) in test [3]; 61.8% (inactive) in test [4]; 85.2% (inactive) in test [5]; 65.6% in test [6] (setting [9]); 85.2% in test [6] (setting [10]). Also, in test [2], the Her2 level was 76.5% (inactive). Moreover, the differential viability (reversal) in test [6] (H69AR cells + 2 uM doxorubicin) is 19.6% (inactive). The inhibition in test [7] was -0.13% (inactive); in test [8], -1.45% (inactive).

Turning to `O=C(NCC1CCCO1)C1CCN(c2ccc(S(=O)(=O)N3CCCC3)cc2)CC1` (stereo not given), the viability in test [1] was 115%; in test [3], 115% (inactive); in test [4], 99.2% (inactive); in test [5], 80% (inactive); in test [6] (setting [9]), 86%; in test [6] (setting [10]), 80%. Further, the Her2 level in test [2] was 112% (inactive). Moreover, in test [6] (H69AR cells + 2 uM doxorubicin), the differential viability (reversal) is -6.02% (inactive). The values for the inhibition in test [7] and in test [8] were -5.45% (inactive) and -1.5% (inactive), respectively.

In the case of `C=CCn1c(COc2ccccc2)nnc1SCC(=O)C(C)(C)C`, the viability was 78% in test [1]; 78% (inactive) in test [3]; 102% (inactive) in test [4]; 97.8% (inactive) in test [5]; 92.6% in test [6] (setting [9]); 97.8% in test [6] (setting [10]). Further, in test [2], the Her2 level was 107% (inactive). Moreover, the differential viability (reversal) in test [6] (H69AR cells + 2 uM doxorubicin) is 5.13% (inactive). Further, the inhibition in test [7] was -1.95% (inactive); in test [8], -4.67% (inactive).
